Only some compounds are listed: those with a hit (about 2.3% of all), similar ones and a draw of the others.
Glyco luc inh: blocks N-linked glycosylation in D54 reporter cells | D54 ERlucT glycosylation luciferase reporter, 24 h; percent of 100 nM tunicamycin response | reporter increase, % at 12.5 µM | 0.23% of 360,000 active | AID 588692;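 active = mean luciferase reporter signal, scaled so untreated is 0 and the glycosylation-blocking control 100, at or above a set limit in every replicate; inconclusive = mean reaches the limit but not every replicate does; inactive = mean below the limit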;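 note: luciferase carries N-glycosylation sites so blocking glycosylation raises the light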
Arrestin-AP2 inh: inhibitors of human beta-arrestin and AP2 interaction; inhibition, % at 10 µM; AID 504490; 0.31% of 340,000 active; FITC-arrestin peptide / GST-AP2 beads, flow cytometry; AP2 beta2 appendage carries R879A mutation;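 active = inhibition above a set limit, near 3 SD of compounds lacking own fluorescence, cut at about 54% in these data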
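Measured by: flow cytometry, FL1 (488/535 nm); Material: AP2 appendage R879A on GSH beads; Evaluation: percent response; Timing: pre-incubation 12 min, peptide binding 1 h, room temperature; Also added: 50 nM FITC-arrestin peptide; Medium: PBS with 0.05% Tween 20 and 0.1% BSA.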
PfHsp90 yeast 2: growth inhibition of yeast expressing Plasmodium Hsp90 | S. cerevisiae expressing PfHsp90, BacTiter-Glo ATP, 48 h; yeast lacking PDR1 and PDR3 efflux regulators | inhibition, % at 9.4 µM | 0.32% of 310,000 active;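 active = every replicate shows inhibition above about 80%, whatever the replicate mean, limit read from the data; inconclusive = mean inhibition reaches the set limit but some replicate falls short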
PAX8 reporter: lowers PAX8-driven luciferase in RMG-I cells. inhibition, % at 12.6 µM. RMG-I TPO-luciferase reporter, SteadyGlo, 24 h. 1.2% of 360,000 active;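 active = mean replicate inhibition at least 60% with every replicate also reaching 60%; inconclusive = only one of the two criteria is met; inactive = mean below 60% and not all replicates reaching 60%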;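 note: luciferase light reporting Pax8 driven TPO promoter activity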
Rtt109 Vps75: blocks Candida albicans Rtt109/Vps75 acetyltransferase activity. Q5AAJ8. purified Rtt109/Vps75, ThioGlo CoA-SH fluorescence, 4 h. inhibition, % at 34.9 µM. 0.16% of 330,000 active;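 active = inhibition of at least 50% in every replicate; inconclusive = best replicate reaches 50% inhibition but some replicates fall short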
Target sequence (Q5AAJ8 whole entry, looked up): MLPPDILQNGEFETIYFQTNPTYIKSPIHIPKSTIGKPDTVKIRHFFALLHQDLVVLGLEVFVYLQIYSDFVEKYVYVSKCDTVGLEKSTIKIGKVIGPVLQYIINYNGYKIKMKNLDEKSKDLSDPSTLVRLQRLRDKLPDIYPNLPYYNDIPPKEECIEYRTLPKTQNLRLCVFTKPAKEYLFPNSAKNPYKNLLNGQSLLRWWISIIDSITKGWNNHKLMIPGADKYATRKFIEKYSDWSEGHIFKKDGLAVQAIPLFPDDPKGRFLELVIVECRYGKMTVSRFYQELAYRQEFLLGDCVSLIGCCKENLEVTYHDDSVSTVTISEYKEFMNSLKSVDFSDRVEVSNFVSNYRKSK
HIV Env fusion: inhibitors of HIV Env-mediated cell fusion; inhibition, % at 12.3 µM; 1.1% of 360,000 active; HeLa-JRFL Env/CEM21 cell fusion, luciferase; AID 651610;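 active = mean replicate inhibition score of at least 50 and every replicate individually at or above 50; inconclusive = only one of the two criteria met; inactive = mean below 50 and not all replicates reaching 50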
A number is an active result; . = inactive; ? = inconclusive; / = not tested or not shown; [ ] = remark or other dose.

SMILES	Glyco luc inh	Arrestin-AP2 inh	PfHsp90 yeast 2	PAX8 reporter	Rtt109 Vps75	HIV Env fusion
CCOc1ccccc1CNC(=O)C1CCCN(c2nnc(C)c3c(C)n(-c4ccccc4)nc23)C1 (centres undefined)	.	.	.	80.7	.	.
C=CCN1C(=O)[C@]2(O[C@H](CCO)[C@@H]([Si](C)(C)c3ccc(OC)cc3)[C@@H]2C)c2cc(NC(=O)[C@H](C)O)ccc21	/	/	/	.	/	.
COc1ccc(N2C(=O)CN=C2Nc2nc(C)cc(C)n2)cc1	.	.	.	76.3	.	.
CCOC(=O)c1[nH]c(C)c(C(=O)Nc2cc(Cl)ccc2C)c1C	29	.	.	/	.	/
CC(C)Cc1cc(C(=O)N2N=C(C(F)F)CC2(O)C(F)F)c2ccccc2n1 (centres undefined)	.	.	/	.	.	.
O=C(C[C@H]1C[C@@H]2c3cc(NC(=O)C4CCC4)ccc3O[C@@H]2[C@@H](CO)O1)NCC(F)(F)F	/	/	/	.	/	88[16.7 µM]
C[C@H]1CN([C@@H](C)CO)C(=O)c2cc(C#CCN(C)C)cnc2O[C@H]1CN(C)C(=O)c1ccc2c(c1)OCO2	/	/	/	/	/	.
Cc1ccc(S(=O)(=O)c2ccc([N+](=O)[O-])cn2)cc1	.	.	95.2	111.4	.	.
O=C(Nc1ccccc1)Nc1nnc(-c2cccs2)s1	.	.	.	.	.	.
COc1ccc(C(=O)COC(=O)c2ccc(OC)c(OC)c2)cc1OC	.	.	.	/	.	/
Cn1c(N)c(C(=O)COC(=O)CNC(=O)c2ccccc2)c(=O)n(C)c1=O	.	.	.	.	.	.
C[C@@H]1CCCCO[C@H](CN(C)C)[C@H](C)CN([C@H](C)CO)C(=O)c2cc(NC(=O)Nc3cccc4ccccc34)ccc2O1	/	/	/	84	/	.
C[C@@H]1CN([C@@H](C)CO)C(=O)c2cc(C#Cc3cccc(F)c3)cnc2O[C@@H]1CN(C)CC1CC1	/	/	/	/	/	.
CCOc1ccc(C(=O)O/N=C(\N)c2ccccn2)cc1	.	.	.	128	.	63
CC(C)Cc1nnc(NC(=O)CCS(=O)(=O)c2ccc(Cl)cc2)s1	.	.	.	71	.	.
O=C1N(CCS(=O)(=O)c2ccccc2)Cc2ccccc2[C@@H]2OC(c3ccc(OCCCO)cc3)=N[C@]12CCS(=O)(=O)c1ccccc1	/	/	/	.	/	.
CCOC(=O)COc1ccc2ccccc2c1/C=C/[N+](=O)[O-]	.	.	104.5	.	.	.
Cc1cc(OCC(O)CNC(C)c2ccccc2)ccc1C(C)C (centres undefined)	.	.	.	.	.	82
CC1=[N+](C)c2c(ccc3cccnc23)C1(C)C	.	.	.	85	.	.
CC1Sc2ccccc2N(CC(=O)N(C(C)C)C(C)C)C1=O (centres undefined)	.	.	.	/	51.0	/
COc1ccc(Cl)cc1NC(=O)CN(C)CC(=O)Nc1ccccc1-c1ccccc1	.	.	.	.	.	63
CC(C)NC(=O)N(C)C[C@H]1OCCCC[C@@H](C)Oc2ccc(NS(=O)(=O)c3ccc(F)cc3)cc2C(=O)N([C@@H](C)CO)C[C@H]1C	/	/	/	.	/	.
CCOC(=O)C(=O)Nc1cc(C)nn1-c1nc2ccccc2[nH]1	.	.	.	.	.	.
CC1CCN(CCc2nc3cc(NC(=O)COc4ccc(Cl)cc4)ccc3n2C)CC1	.	.	.	75	.	.
CC1(C)CC(=O)C2=C(C1)N(c1ccc(F)cc1)C(=O)CC2c1cccnc1 (centres undefined)	.	.	.	.	.	.
SMILES	Glyco luc inh	Arrestin-AP2 inh	PfHsp90 yeast 2	PAX8 reporter	Rtt109 Vps75	HIV Env fusion
O=C(N/N=C/c1c(O)ccc2ccccc12)c1ccc(CO)nc1	.	.	.	71	.	.
Cc1[nH]c2c(ccc3cccnc32)c1C	.	.	.	.	.	.
CCS(=O)(=O)Nc1ccc2c(c1)C(=O)N(C)C[C@@H](OC)[C@@H](C)CN(C(=O)C1CCC1)[C@H](C)CO2	/	/	/	.	/	.
O=C(C[n+]1cc(-c2ccc(Cl)cc2)n2c1CCC2)N1c2ccccc2Sc2ccccc21	.	.	.	70	.	.
CO[C@H]1CN(C)C(=O)c2cc(NC(=O)C3CCC3)ccc2OC[C@H](C)NC[C@H]1C	/	/	/	.	/	/
Cn1cnc([N+](=O)[O-])c1S(=O)(=O)Oc1ccccc1	.	.	.	90	.	.
Cc1ccc2c(c1)C(=O)CCN2	.	.	.	/	.	/
C[C@@H]1CCCCO[C@H](CN(C)S(=O)(=O)c2ccc(Cl)cc2)[C@@H](C)CN([C@@H](C)CO)C(=O)c2cc(NC(=O)Nc3ccc(C(F)(F)F)cc3)ccc2O1	/	/	/	82	/	.
O=C1CC(NS(=O)(=O)c2cccs2)CN1c1ccc(F)cc1 (centres undefined)	.	.	.	.	.	.
C[C@@H]1CCCCO[C@H](CN(C)C(=O)NC2CCCCC2)[C@@H](C)CN([C@@H](C)CO)C(=O)c2cc(NC(=O)Nc3ccc(C(F)(F)F)cc3)ccc2O1	/	/	/	93.1	/	.
CN1CCN(S(=O)(=O)c2ccc(NC(=O)Nc3cccc(Cl)c3)cc2)CC1	.	.	.	/	.	/
COc1cc(CN2CCc3ccccc3C2)cc([N+](=O)[O-])c1O	.	.	.	.	.	.
COc1cccc(S(=O)(=O)N[C@@H]2CC[C@H](CCN)O[C@@H]2CO)c1	/	/	/	.	/	.
O=C(C[C@@H]1CC[C@H]2[C@@H](COC[C@H](O)CN2Cc2ccc(Oc3ccccc3)cc2)O1)N1CCc2ccccc2C1	/	/	/	106	/	.
COc1cc(CCC(=O)Nc2nnc(C)s2)cc(OC)c1OC	33	.	.	.	.	.
O=C(C/C=N/OCc1ccc(Cl)cc1Cl)c1ccccc1	.	.	.	/	65	.
COCCNc1nc2cc(-c3ccccc3)sc2c(=O)n1C	.	/	/	.	/	.
Cc1cc(S(=O)(=O)c2ccc([N+](=O)[O-])cn2)ccc1Br	.	.	.	85.9	.	.
C[C@@H]1CN([C@@H](C)CO)C(=O)Cc2cc(NC(=O)c3ccncc3)ccc2O[C@H]1CN(C)Cc1ccc(Cl)c(Cl)c1	/	/	/	.	/	73[16.7 µM]
CC[C@@H](C)[C@H](C(CC(=O)N1CCCC1[C@@H](OC)[C@H](C)C(=O)N[C@H](Cc1ccccc1)c1nccs1)OC)N(C)C(=O)[C@H](NC(=O)[C@@H](C(C)C)N(C)C)C(C)C (some centres undefined)	.	.	.	82	.	.
O=C(c1ccccc1)c1c2c(cc3sc4ccccc4[n+]13)-c1cccc3cccc-2c13	.	.	.	66	.	.
C[C@H]1CN([C@@H](C)CO)C(=O)c2cc(N(C)C)ccc2O[C@@H]1CN(C)S(C)(=O)=O	/	/	/	.	/	.
